Experiments:
[1] = biological target: Receptor tyrosine-protein kinase erbB-2 (Homo sapiens) (UniProt P04626); assay: Inhibition of N-terminal His-tagged human HER2 cytoplasmic domain (676 to 1255 residues) expressed in baculovirus expression system at 1 uM using FAM-labeled peptide as substrate after 10 mins by mobility shift assay relative to control
How it was run: (§1)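 Caliper mobility-shift kinase assay. Kinase in kinase base buffer was preincubated with compound for 10 min at room temperature. FAM-labelled peptide and ATP at Km were then added, and the reaction ran at 28 °C until quenched with buffer. Screening concentration was 1 µM. Percent inhibition = (max − conversion)/(max − min) × 100, with DMSO as max and a low control as min.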

[2] = biological target: Vascular endothelial growth factor receptor 3 (Homo sapiens) (UniProt P35916); assay: Inhibition of recombinant human GST-tagged FLT4 cytoplasmic domain (800 to 1297 residues) expressed in baculovirus expression system at 1 uM using FAM-labeled peptide as substrate after 10 mins by mobility shift assay relative to control; how it was run: as §1
[3] = biological target: Vascular endothelial growth factor receptor 1 (Homo sapiens) (UniProt P17948); assay: Inhibition of recombinant human GST-tagged FLT1 cytoplasmic domain (781 to 1338 residues) expressed in baculovirus expression system at 1 uM using FAM-labeled peptide as substrate after 10 mins by mobility shift assay relative to control; how it was run: as §1
Vascular endothelial growth factor receptor 1 (Homo sapiens), sequence (P17948 whole entry, the tested form may be a part): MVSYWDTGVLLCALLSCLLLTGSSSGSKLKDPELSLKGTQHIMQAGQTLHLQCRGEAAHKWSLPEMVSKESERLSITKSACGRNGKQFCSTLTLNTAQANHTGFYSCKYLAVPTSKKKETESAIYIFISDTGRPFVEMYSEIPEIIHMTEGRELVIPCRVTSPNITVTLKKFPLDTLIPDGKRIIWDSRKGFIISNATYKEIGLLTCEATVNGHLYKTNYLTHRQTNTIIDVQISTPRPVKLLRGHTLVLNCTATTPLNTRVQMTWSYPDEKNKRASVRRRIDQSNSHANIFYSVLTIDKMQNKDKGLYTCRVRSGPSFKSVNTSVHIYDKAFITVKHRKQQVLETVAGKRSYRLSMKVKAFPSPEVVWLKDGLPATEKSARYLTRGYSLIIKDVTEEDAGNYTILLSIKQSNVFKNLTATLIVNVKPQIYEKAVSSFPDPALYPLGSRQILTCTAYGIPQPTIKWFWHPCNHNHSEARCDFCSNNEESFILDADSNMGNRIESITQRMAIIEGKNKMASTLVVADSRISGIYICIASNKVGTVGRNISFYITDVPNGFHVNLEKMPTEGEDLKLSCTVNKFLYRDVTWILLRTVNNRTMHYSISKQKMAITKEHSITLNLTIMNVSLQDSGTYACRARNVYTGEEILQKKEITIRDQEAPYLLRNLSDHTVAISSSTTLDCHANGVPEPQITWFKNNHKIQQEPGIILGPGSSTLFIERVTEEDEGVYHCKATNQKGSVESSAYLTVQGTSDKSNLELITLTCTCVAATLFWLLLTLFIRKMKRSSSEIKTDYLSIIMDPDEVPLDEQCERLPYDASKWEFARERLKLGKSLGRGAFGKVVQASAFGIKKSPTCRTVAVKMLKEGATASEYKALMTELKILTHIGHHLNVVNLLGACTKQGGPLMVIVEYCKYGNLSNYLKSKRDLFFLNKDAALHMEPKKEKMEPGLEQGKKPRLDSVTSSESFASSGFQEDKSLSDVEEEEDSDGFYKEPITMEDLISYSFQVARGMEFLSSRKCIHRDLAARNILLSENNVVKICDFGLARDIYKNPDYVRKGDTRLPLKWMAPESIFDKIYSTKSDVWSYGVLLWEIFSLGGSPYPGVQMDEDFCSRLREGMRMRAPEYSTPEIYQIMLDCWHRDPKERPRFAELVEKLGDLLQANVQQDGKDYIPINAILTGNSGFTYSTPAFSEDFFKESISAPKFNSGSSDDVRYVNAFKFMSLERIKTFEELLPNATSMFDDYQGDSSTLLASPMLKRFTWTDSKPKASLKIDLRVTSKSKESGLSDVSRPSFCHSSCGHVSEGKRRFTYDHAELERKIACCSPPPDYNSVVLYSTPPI

[4] = biological target: T1, Inhibitor of nuclear factor kappa-B kinase subunit beta (Homo sapiens) (UniProt O14920); assay: Inhibition of human N-terminal His-tagged truncated IKKB (1 to 662 residues) expressed in baculovirus expression system at 1 uM using FAM-labeled peptide as substrate after 10 mins by mobility shift assay relative to control; how it was run: as §1
T1 sequence (whole entry): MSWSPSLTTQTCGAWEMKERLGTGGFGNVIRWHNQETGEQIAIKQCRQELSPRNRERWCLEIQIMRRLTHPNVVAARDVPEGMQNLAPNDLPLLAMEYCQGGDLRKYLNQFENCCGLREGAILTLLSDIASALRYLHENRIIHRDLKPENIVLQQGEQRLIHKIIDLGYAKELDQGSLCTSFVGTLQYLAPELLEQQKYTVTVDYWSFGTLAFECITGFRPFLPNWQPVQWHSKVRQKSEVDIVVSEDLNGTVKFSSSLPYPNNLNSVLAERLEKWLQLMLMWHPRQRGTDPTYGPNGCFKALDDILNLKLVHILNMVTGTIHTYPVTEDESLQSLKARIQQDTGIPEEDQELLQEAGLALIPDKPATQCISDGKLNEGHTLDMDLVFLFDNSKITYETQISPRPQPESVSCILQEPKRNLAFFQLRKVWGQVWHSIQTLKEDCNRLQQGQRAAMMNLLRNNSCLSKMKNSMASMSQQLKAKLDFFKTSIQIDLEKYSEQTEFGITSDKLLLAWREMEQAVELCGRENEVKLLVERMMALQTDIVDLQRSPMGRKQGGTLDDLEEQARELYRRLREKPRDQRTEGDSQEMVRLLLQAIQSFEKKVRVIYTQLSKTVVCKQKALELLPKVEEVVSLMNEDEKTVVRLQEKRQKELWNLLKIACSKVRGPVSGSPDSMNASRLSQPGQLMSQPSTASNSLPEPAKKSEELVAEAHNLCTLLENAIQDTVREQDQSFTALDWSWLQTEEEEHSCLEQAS

[5] = biological target: Fibroblast growth factor receptor 4 (Homo sapiens) (UniProt P22455); assay: Inhibition of N-terminal GST-tagged human FGFR4 cytoplasmic domain (460 to 802 residues) expressed in baculovirus expression system at 1 uM using FAM-labeled peptide as substrate after 10 mins by mobility shift assay relative to control; how it was run: as §1
Fibroblast growth factor receptor 4 (Homo sapiens), sequence (P22455 22-802 limits assumed): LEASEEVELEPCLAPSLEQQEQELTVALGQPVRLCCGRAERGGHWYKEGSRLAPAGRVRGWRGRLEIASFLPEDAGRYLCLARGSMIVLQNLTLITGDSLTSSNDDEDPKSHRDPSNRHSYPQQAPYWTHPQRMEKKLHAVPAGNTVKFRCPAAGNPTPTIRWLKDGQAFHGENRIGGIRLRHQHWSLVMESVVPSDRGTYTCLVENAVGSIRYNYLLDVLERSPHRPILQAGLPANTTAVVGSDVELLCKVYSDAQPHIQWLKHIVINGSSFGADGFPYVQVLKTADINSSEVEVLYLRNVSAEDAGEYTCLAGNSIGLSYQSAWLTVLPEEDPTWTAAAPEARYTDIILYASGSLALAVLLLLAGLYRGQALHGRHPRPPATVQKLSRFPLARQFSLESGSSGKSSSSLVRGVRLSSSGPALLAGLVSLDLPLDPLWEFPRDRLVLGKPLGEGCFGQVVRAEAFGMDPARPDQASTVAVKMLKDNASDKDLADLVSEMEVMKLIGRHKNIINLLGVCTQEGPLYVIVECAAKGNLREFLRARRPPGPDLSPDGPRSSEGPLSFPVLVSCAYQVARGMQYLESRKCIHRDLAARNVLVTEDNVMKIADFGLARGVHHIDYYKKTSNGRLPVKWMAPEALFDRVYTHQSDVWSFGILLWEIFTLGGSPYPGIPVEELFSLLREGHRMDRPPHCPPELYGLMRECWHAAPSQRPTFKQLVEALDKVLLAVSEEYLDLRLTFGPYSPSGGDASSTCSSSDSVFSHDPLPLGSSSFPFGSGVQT

[6] = biological target: Insulin-like growth factor 1 receptor (Homo sapiens) (UniProt P08069); assay: Inhibition of human His-tagged IGF1R cytoplasmic domain (960 to 1397 residues) expressed in baculovirus expression system at 1 uM using FAM-labeled peptide as substrate after 10 mins by mobility shift assay relative to control; how it was run: as §1
[7] = biological target: Non-receptor tyrosine-protein kinase TYK2 (Homo sapiens) (UniProt P29597); assay: Inhibition of human N-terminal GST-tagged TYK2 catalytic domain (871 to 1187 residues) expressed in baculovirus expression system at 1 uM using FAM-labeled peptide as substrate after 10 mins by mobility shift assay relative to control; how it was run: as §1
[8] = biological target: Fibroblast growth factor receptor 1 (Homo sapiens) (UniProt P11362); assay: Inhibition of N-terminal GST-tagged human FGFR1 cytoplasmic domain (398 to 822 residues) expressed in baculovirus expression system at 1 uM using FAM-labeled peptide as substrate after 10 mins by mobility shift assay relative to control; how it was run: as §1
[9] = biological target: Fibroblast growth factor receptor 2 (Homo sapiens) (UniProt P21802); assay: Inhibition of N-terminal GST-tagged human FGFR2 cytoplasmic domain (399 to 821 residues) expressed in baculovirus expression system at 1 uM using FAM-labeled peptide as substrate after 10 mins by mobility shift assay relative to control; how it was run: as §1
[10] = biological target: Receptor-type tyrosine-protein kinase FLT3 (Homo sapiens) (UniProt P36888); assay: Inhibition of human N-terminal GST-tagged FLT3 cytoplasmic domain (564 to 993 residues) expressed in baculovirus expression system at 1 uM using FAM-labeled peptide as substrate after 10 mins by mobility shift assay relative to control; how it was run: as §1
[11] = biological target: Proto-oncogene tyrosine-protein kinase Src (Homo sapiens) (UniProt P12931); assay: Inhibition of N-terminal GST-tagged full length human SRC cytoplasmic domain (1 to 536 residues) expressed in baculovirus expression system at 1 uM using FAM-labeled peptide as substrate after 10 mins by mobility shift assay relative to control; how it was run: as §1
Proto-oncogene tyrosine-protein kinase Src (Homo sapiens), sequence (P12931 2-536 limits assumed): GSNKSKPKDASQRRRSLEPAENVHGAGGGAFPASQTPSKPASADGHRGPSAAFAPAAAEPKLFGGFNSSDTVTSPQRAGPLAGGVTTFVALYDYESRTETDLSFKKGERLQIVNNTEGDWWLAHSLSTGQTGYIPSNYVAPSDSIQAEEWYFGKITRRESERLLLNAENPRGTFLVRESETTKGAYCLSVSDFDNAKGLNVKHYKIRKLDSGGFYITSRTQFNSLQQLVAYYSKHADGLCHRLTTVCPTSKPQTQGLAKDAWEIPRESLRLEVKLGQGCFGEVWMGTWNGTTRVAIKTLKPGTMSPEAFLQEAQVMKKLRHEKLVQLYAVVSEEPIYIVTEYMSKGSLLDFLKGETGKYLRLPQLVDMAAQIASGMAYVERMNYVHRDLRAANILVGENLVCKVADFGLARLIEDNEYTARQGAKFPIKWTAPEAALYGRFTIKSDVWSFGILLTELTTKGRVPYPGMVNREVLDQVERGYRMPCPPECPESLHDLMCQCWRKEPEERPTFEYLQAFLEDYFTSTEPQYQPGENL

[12] = biological target: Platelet-derived growth factor receptor beta (Homo sapiens) (UniProt P09619); assay: Inhibition of N-terminal GST-tagged human PDGFRbeta cytoplasmic domain (557 to 1106 residues) expressed in baculovirus expression system at 1 uM using FAM-labeled peptide as substrate after 10 mins by mobility shift assay relative to control; how it was run: as §1
[13] = biological target: Receptor tyrosine-protein kinase erbB-4 (Homo sapiens) (UniProt Q15303); assay: Inhibition of N-terminal GST-tagged human HER4 cytoplasmic domain (676 to 1308 residues) expressed in baculovirus expression system at 1 uM using FAM-labeled peptide as substrate after 10 mins by mobility shift assay relative to control; how it was run: as §1
Receptor tyrosine-protein kinase erbB-4 (Homo sapiens), sequence (Q15303 whole entry, the tested form may be a part): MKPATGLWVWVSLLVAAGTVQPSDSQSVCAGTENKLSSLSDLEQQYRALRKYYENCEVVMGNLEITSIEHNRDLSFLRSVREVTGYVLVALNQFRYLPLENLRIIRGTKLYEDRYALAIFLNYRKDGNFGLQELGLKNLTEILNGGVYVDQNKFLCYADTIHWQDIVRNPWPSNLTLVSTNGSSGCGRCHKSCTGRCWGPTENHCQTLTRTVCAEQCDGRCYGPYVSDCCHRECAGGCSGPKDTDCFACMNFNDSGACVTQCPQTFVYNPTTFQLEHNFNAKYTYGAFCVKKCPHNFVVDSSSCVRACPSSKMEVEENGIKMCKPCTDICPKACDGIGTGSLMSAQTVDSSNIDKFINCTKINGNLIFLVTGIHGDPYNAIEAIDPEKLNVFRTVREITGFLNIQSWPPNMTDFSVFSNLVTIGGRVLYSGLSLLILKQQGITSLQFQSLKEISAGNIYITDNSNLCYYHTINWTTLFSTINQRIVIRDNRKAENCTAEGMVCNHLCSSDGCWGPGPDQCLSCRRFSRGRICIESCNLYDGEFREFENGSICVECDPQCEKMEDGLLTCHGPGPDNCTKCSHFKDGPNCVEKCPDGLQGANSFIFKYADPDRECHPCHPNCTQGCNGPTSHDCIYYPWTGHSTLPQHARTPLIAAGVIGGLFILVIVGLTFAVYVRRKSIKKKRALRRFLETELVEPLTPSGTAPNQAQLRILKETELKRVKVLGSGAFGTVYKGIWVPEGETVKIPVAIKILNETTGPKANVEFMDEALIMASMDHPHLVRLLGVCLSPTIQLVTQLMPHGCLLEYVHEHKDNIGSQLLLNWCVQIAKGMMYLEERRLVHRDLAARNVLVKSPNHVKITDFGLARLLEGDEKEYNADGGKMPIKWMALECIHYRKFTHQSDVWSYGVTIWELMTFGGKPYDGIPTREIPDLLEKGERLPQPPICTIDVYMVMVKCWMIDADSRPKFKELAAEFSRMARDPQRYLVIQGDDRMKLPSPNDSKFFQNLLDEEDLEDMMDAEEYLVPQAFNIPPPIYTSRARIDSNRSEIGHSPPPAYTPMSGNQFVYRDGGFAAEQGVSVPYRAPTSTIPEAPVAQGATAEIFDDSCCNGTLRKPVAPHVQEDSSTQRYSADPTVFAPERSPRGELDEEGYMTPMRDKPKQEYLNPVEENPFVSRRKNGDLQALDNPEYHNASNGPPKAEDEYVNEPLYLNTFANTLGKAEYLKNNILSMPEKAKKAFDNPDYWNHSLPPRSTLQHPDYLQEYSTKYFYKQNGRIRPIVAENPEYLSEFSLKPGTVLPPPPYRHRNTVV

[14] = biological target: Tyrosine-protein kinase JAK1 (Homo sapiens) (UniProt P23458); assay: Inhibition of human N-terminal GST-tagged JAK1 catalytic domain (850 to 1154 residues) expressed in baculovirus expression system at 1 uM using FAM-labeled peptide as substrate after 10 mins by mobility shift assay relative to control; how it was run: as §1
[15] = biological target: Proto-oncogene tyrosine-protein kinase receptor Ret (Homo sapiens) (UniProt P07949); assay: Inhibition of N-terminal GST-tagged human RET cytoplasmic domain (658 to 1114 residues) expressed in baculovirus expression system at 1 uM using FAM-labeled peptide as substrate after 10 mins by mobility shift assay relative to control; how it was run: as §1
Proto-oncogene tyrosine-protein kinase receptor Ret (Homo sapiens), sequence (P07949 whole entry, the tested form may be a part): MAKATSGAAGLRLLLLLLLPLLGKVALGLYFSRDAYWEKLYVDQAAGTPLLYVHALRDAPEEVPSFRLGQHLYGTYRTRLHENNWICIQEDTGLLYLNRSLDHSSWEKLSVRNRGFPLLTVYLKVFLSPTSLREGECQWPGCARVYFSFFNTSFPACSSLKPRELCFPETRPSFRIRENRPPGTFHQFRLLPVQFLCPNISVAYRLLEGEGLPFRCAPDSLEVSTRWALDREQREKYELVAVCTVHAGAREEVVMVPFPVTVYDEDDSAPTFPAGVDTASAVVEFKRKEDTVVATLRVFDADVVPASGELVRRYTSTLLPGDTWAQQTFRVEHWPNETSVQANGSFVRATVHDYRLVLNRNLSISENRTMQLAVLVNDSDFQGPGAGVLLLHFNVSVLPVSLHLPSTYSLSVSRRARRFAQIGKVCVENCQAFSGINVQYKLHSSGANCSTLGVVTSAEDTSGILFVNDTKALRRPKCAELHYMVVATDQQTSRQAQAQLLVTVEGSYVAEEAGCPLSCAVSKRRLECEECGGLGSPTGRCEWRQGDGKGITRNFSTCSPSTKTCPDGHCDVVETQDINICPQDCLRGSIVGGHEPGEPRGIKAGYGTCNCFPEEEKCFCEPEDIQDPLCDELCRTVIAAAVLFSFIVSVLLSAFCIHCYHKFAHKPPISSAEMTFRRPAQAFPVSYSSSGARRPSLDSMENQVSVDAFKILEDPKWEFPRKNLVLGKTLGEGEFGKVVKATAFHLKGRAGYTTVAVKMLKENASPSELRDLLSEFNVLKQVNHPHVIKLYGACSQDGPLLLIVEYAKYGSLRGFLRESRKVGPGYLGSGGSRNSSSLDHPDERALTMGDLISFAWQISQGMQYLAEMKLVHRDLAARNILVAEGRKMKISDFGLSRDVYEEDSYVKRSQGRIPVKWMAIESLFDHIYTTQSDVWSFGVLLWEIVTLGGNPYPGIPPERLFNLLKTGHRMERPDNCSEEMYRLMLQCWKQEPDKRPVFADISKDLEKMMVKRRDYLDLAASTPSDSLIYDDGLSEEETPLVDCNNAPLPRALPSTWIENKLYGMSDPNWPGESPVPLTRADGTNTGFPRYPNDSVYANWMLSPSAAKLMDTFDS

[16] = biological target: High affinity nerve growth factor receptor (Homo sapiens) (UniProt P04629); assay: Inhibition of N-terminal GST-tagged human TRKA cytoplasmic domain (436 to 790 residues) expressed in baculovirus expression system at 1 uM using FAM-labeled peptide as substrate after 10 mins by mobility shift assay relative to control; how it was run: as §1

SMILES | inhibition [1] | inhibition [2] | inhibition [3] | inhibition [4] | inhibition [5] | inhibition [6] | inhibition [7] | inhibition [8] | inhibition [9] | inhibition [10] | inhibition [11] | inhibition [12] | inhibition [13] | inhibition [14] | inhibition [15] | inhibition [16]
COc1cccc(Nc2cc(NC(=O)CCCC(=O)O)ncn2)c1 | -1.9% | 29.4% | 11.8% | 13.3% | 21.6% | 10.1% | -4.4% | 24% | 21.4% | 10.5% | 16.6% | 10.3% | 21.7% | -0.7% | 7.7% | 18.8%
O=C(O)CCCC(=O)Nc1cc(N2CCOCC2)ncn1 | -1.5% | 9.5% | -9.5% | -3.2% | 4% | 4% | 2.5% | 5.6% | 5.9% | 16.4% | 11.7% | 10% | 8.3% | -2.4% | 8.5% | 6%
COc1cccc(Nc2cc(Nc3cc(OC)ccc3OC)ncn2)c1 | -4.2% | 47.3% | 18.1% | -2.1% | 4.8% | 6.3% | 0% | 4.8% | 9.8% | 59.1% | 33.2% | 30.4% | 11.3% | -1.4% | 16.3% | 6.8%
CCOC(=O)c1ccc(Nc2cc(NC(=O)CCCC(=O)O)ncn2)cc1 | 4.9% | 28.2% | 2.9% | 1.2% | -0.6% | 9.2% | -1.4% | 5.6% | 7.2% | 11.5% | 11.4% | 24.2% | 27.1% | -3.1% | 10.4% | 8.4%
COc1ccc(Nc2cc(NC(=O)c3ccccc3)ncn2)cc1 | 55.8% | 21.6% | 2.3% | 3.5% | 1.8% | 5.3% | -7.9% | -1.6% | 8.3% | 6.9% | 27.7% | 29.4% | 71.4% | -0.8% | 2.9% | 5.6%
O=C(O)CCCC(=O)Nc1cc(Nc2cccc(Cl)c2)ncn1 | 57.3% | 29.4% | 12.3% | 1.1% | 8.8% | 13.2% | -0.6% | 13.5% | 16.5% | 35.5% | 83.7% | 74.1% | 88.6% | -1% | 16.8% | 9.6%

Reference: ChEMBL document CHEMBL4265907, “Design, synthesis and pharmacological evaluation of N4,N6-disubstituted pyrimidine-4,6-diamine derivatives as potent EGFR inhibitors in non-small cell lung cancer” (Eur J Med Chem, 2018)
